Results as given in ChEMBL document CHEMBL1138569, “A facile synthesis of novel biologically active 4-hydroxy-N'-(benzylidene)-2H-benzo[e][1,2]thiazine-3-carbohydrazide 1,1-dioxides” (2009).
Calls of active or inactive are those of the source. No cut-off for these calls is given here.

What was measured:
Shigella flexneri [1] = assay: Antibacterial activity against Shigella flexneri at 1 mg/ml by agar well diffusion method; assay type: functional; settings: for zone of inhibition at 1000 µg/mL: read-out: IZ
In short: (§1)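 Agar well diffusion; compounds loaded into 6 mm wells at 1 mg per ml DMSO, with a DMSO-only (0) control. Read-out: inhibition zone diameter (mm).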

Bacillus subtilis [2] = assay: Antibacterial activity against Bacillus subtilis at 1 mg/ml by agar well diffusion method; assay type: functional, organism-based; in short: as §1
Staphylococcus aureus [3] = assay: Antibacterial activity against Staphylococcus aureus at 1 mg/ml by agar well diffusion method; assay type: functional; settings: for zone of inhibition at 1000 µg/mL: read-out: IZ; in short: as §1
Pseudomonas aeruginosa [4] = assay: Antibacterial activity against Pseudomonas aeruginosa at 1 mg/ml by agar well diffusion method; assay type: functional, organism-based; in short: as §1
Escherichia coli [5] = assay: Antibacterial activity against Escherichia coli at 1 mg/ml by agar well diffusion method; assay type: functional, organism-based; in short: as §1
[6] = test system: Radical scavenging activity; assay: Antioxidant activity assessed as DPPH radical scavenging activity after 30 mins; assay type: functional; parameters: concentration or dose not given beside the values
In short: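 Test sample (0.5 mM stock in DMSO, 5 µL) mixed with 95 µL DPPH in ethanol and incubated at 37 °C for 30 min. Absorbance read at 515 nm. Percent radical scavenging calculated against a DMSO-containing control; 3-tert-butyl-4-hydroxyanisole used as reference.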

[7] = test system: Salmonella enterica subsp. enterica serovar Typhi str. CT18; assay: Antibacterial activity against Salmonella typhi at 1 mg/ml by agar well diffusion method; assay type: functional; settings: for zone of inhibition at 1000 µg/mL: read-out: IZ
In short: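 Agar well diffusion against Salmonella typhi. Samples were dissolved in DMSO at 1 mg per ml and applied to 6 mm diameter wells. A solvent-only well served as control. Activity was read as inhibition zone diameter in mm.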

Pseudomonas aeruginosa [8] = assay: Antibacterial activity against Pseudomonas aeruginosa at 10 ug/disk by agar well diffusion method; assay type: functional; settings: read-out: IZ
In short: (§2)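 Agar well diffusion with imipenem as the standard at 10 µg per disc, run alongside 6 mm wells and a DMSO-only control. Read-out: inhibition zone diameter (mm).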

[9] = test system: Salmonella enterica subsp. enterica serovar Typhi str. CT18; assay: Antibacterial activity against Salmonella typhi at 10 ug/disk by agar well diffusion method; assay type: functional; settings: read-out: IZ
In short: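 Agar well diffusion against Salmonella typhi, using the reference antibiotic imipenem applied at 10 µg per disc alongside 6 mm sample wells. Activity was read as inhibition zone diameter in mm.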

Escherichia coli [10] = assay: Antibacterial activity against Escherichia coli at 10 ug/disk by agar well diffusion method; assay type: functional; settings: read-out: IZ; in short: as §2
Shigella flexneri [11] = assay: Antibacterial activity against Shigella flexneri at 10 ug/disk by agar well diffusion method; assay type: functional; settings: read-out: IZ; in short: as §2
Staphylococcus aureus [12] = assay: Antibacterial activity against Staphylococcus aureus at 10 ug/disk by agar well diffusion method; assay type: functional; settings: read-out: IZ; in short: as §2
Bacillus subtilis [13] = assay: Antibacterial activity against Bacillus subtilis at 10 ug/disk by agar well diffusion method; assay type: functional; settings: read-out: IZ; in short: as §2

SMILES: COc1ccc(/C=N/NC(=O)C2=C(O)c3ccccc3S(=O)(=O)N2)c(OC)c1OC
- zone of inhibition at 1000 µg/mL (Shigella flexneri [1]): 22 mm
- inhibition zone (IZ) (Bacillus subtilis [2]): inactive
- zone of inhibition at 1000 µg/mL (Staphylococcus aureus [3]): 21 mm
- inhibition zone (IZ) (Pseudomonas aeruginosa [4]): inactive
- inhibition zone (IZ) (Escherichia coli [5]): inactive
- Activity [6]: 43.6%
- inhibition zone (IZ) [7]: inactive

SMILES: COc1cc(/C=N/NC(=O)C2=C(O)c3ccccc3S(=O)(=O)N2)ccc1O
- inhibition zone (IZ) (Shigella flexneri [1]): inactive
- inhibition zone (IZ) (Bacillus subtilis [2]): inactive
- zone of inhibition at 1000 µg/mL (Staphylococcus aureus [3]): 15 mm
- inhibition zone (IZ) (Pseudomonas aeruginosa [4]): inactive
- inhibition zone (IZ) (Escherichia coli [5]): inactive
- Activity [6]: 35%
- inhibition zone (IZ) [7]: inactive

SMILES: O=C(N/N=C/c1ccc([N+](=O)[O-])cc1)C1=C(O)c2ccccc2S(=O)(=O)N1
- inhibition zone (IZ) (Shigella flexneri [1]): inactive
- inhibition zone (IZ) (Bacillus subtilis [2]): inactive
- inhibition zone (IZ) (Staphylococcus aureus [3]): inactive
- inhibition zone (IZ) (Pseudomonas aeruginosa [4]): inactive
- inhibition zone (IZ) (Escherichia coli [5]): inactive
- Activity [6]: 30.9%
- zone of inhibition at 1000 µg/mL [7]: 26 mm

SMILES: O=C(N/N=C/c1ccc(Cl)cc1Cl)C1=C(O)c2ccccc2S(=O)(=O)N1
- zone of inhibition at 1000 µg/mL (Shigella flexneri [1]): 10 mm
- inhibition zone (IZ) (Bacillus subtilis [2]): inactive
- inhibition zone (IZ) (Staphylococcus aureus [3]): inactive
- inhibition zone (IZ) (Pseudomonas aeruginosa [4]): inactive
- inhibition zone (IZ) (Escherichia coli [5]): inactive
- Activity [6]: 43.8%
- inhibition zone (IZ) [7]: inactive

SMILES: C[C@@H](O)[C@H]1C(=O)N2C(C(=O)O)=C(SCCNC=N)C[C@H]12 [IMIPENEM ANHYDROUS]
- zone of inhibition at 10 µg/disc (Pseudomonas aeruginosa [8]): 32 mm
- zone of inhibition at 10 µg/disc [9]: 30 mm
- zone of inhibition at 10 µg/disc (Escherichia coli [10]): 30 mm
- zone of inhibition at 10 µg/disc (Shigella flexneri [11]): 37 mm
- zone of inhibition at 10 µg/disc (Staphylococcus aureus [12]): 26 mm
- zone of inhibition at 10 µg/disc (Bacillus subtilis [13]): 36 mm

SMILES: COc1ccc(/C=N/NC(=O)C2=C(O)c3ccccc3S(=O)(=O)N2)cc1
- inhibition zone (IZ) (Shigella flexneri [1]): inactive
- inhibition zone (IZ) (Bacillus subtilis [2]): inactive
- zone of inhibition at 1000 µg/mL (Staphylococcus aureus [3]): 12 mm
- inhibition zone (IZ) (Pseudomonas aeruginosa [4]): inactive
- inhibition zone (IZ) (Escherichia coli [5]): inactive
- Activity [6]: 43.7%
- inhibition zone (IZ) [7]: inactive

SMILES: COc1ccc(/C=N/NC(=O)C2=C(O)c3ccccc3S(=O)(=O)N2)cc1O
- zone of inhibition at 1000 µg/mL (Shigella flexneri [1]): 10 mm
- inhibition zone (IZ) (Bacillus subtilis [2]): inactive
- zone of inhibition at 1000 µg/mL (Staphylococcus aureus [3]): 10 mm
- inhibition zone (IZ) (Pseudomonas aeruginosa [4]): inactive
- inhibition zone (IZ) (Escherichia coli [5]): inactive
- Activity [6]: 42.9%
- inhibition zone (IZ) [7]: inactive

SMILES: COc1ccc(/C=N/NC(=O)C2=C(O)c3ccccc3S(=O)(=O)N2)c(OC)c1
- inhibition zone (IZ) (Shigella flexneri [1]): inactive
- inhibition zone (IZ) (Bacillus subtilis [2]): inactive
- inhibition zone (IZ) (Staphylococcus aureus [3]): inactive
- inhibition zone (IZ) (Pseudomonas aeruginosa [4]): inactive
- inhibition zone (IZ) (Escherichia coli [5]): inactive
- Activity [6]: 68.2%
- inhibition zone (IZ) [7]: inactive

SMILES: O=C(N/N=C/c1ccccc1Cl)C1=C(O)c2ccccc2S(=O)(=O)N1
- inhibition zone (IZ) (Shigella flexneri [1]): inactive
- inhibition zone (IZ) (Bacillus subtilis [2]): inactive
- inhibition zone (IZ) (Staphylococcus aureus [3]): inactive
- inhibition zone (IZ) (Pseudomonas aeruginosa [4]): inactive
- inhibition zone (IZ) (Escherichia coli [5]): inactive
- Activity [6]: 57.4%
- inhibition zone (IZ) [7]: inactive

SMILES: O=C(N/N=C/c1cccc(Cl)c1)C1=C(O)c2ccccc2S(=O)(=O)N1
- inhibition zone (IZ) (Shigella flexneri [1]): inactive
- inhibition zone (IZ) (Bacillus subtilis [2]): inactive
- inhibition zone (IZ) (Staphylococcus aureus [3]): inactive
- inhibition zone (IZ) (Pseudomonas aeruginosa [4]): inactive
- inhibition zone (IZ) (Escherichia coli [5]): inactive
- Activity [6]: 23.8%
- inhibition zone (IZ) [7]: inactive

SMILES: O=C(N/N=C/c1ccccc1O)C1=C(O)c2ccccc2S(=O)(=O)N1
- inhibition zone (IZ) (Shigella flexneri [1]): inactive
- inhibition zone (IZ) (Bacillus subtilis [2]): inactive
- inhibition zone (IZ) (Staphylococcus aureus [3]): inactive
- inhibition zone (IZ) (Pseudomonas aeruginosa [4]): inactive
- inhibition zone (IZ) (Escherichia coli [5]): inactive
- Activity [6]: 40.7%
- inhibition zone (IZ) [7]: inactive

SMILES: O=C(N/N=C/c1ccccc1)C1=C(O)c2ccccc2S(=O)(=O)N1
- inhibition zone (IZ) (Shigella flexneri [1]): inactive
- inhibition zone (IZ) (Bacillus subtilis [2]): inactive
- inhibition zone (IZ) (Staphylococcus aureus [3]): inactive
- inhibition zone (IZ) (Pseudomonas aeruginosa [4]): inactive
- inhibition zone (IZ) (Escherichia coli [5]): inactive
- Activity [6]: 37.6%
- inhibition zone (IZ) [7]: inactive

SMILES: O=C(N/N=C/c1ccc(Cl)cc1)C1=C(O)c2ccccc2S(=O)(=O)N1
- inhibition zone (IZ) (Shigella flexneri [1]): inactive
- inhibition zone (IZ) (Bacillus subtilis [2]): inactive
- inhibition zone (IZ) (Staphylococcus aureus [3]): inactive
- inhibition zone (IZ) (Pseudomonas aeruginosa [4]): inactive
- inhibition zone (IZ) (Escherichia coli [5]): inactive
- Activity [6]: 21.2%
- inhibition zone (IZ) [7]: inactive

SMILES: COc1ccc(/C=N/NC(=O)C2=C(O)c3ccccc3S(=O)(=O)N2)cc1OC
- zone of inhibition at 1000 µg/mL (Shigella flexneri [1]): 20 mm
- inhibition zone (IZ) (Bacillus subtilis [2]): inactive
- inhibition zone (IZ) (Staphylococcus aureus [3]): inactive
- inhibition zone (IZ) (Pseudomonas aeruginosa [4]): inactive
- inhibition zone (IZ) (Escherichia coli [5]): inactive
- Activity [6]: 38%
- zone of inhibition at 1000 µg/mL [7]: 11 mm

SMILES: COc1ccc(O)c(C(C)(C)C)c1.COc1ccc(O)cc1C(C)(C)C
- inhibition zone (IZ) (Shigella flexneri [1]): inactive
- inhibition zone (IZ) (Bacillus subtilis [2]): inactive
- inhibition zone (IZ) (Staphylococcus aureus [3]): inactive
- inhibition zone (IZ) (Pseudomonas aeruginosa [4]): inactive
- inhibition zone (IZ) (Escherichia coli [5]): inactive
- Activity [6]: 92.6%
- inhibition zone (IZ) [7]: inactive

SMILES: O=C(N/N=C/c1ccc(O)cc1O)C1=C(O)c2ccccc2S(=O)(=O)N1
- inhibition zone (IZ) (Shigella flexneri [1]): inactive
- inhibition zone (IZ) (Bacillus subtilis [2]): inactive
- inhibition zone (IZ) (Staphylococcus aureus [3]): inactive
- inhibition zone (IZ) (Pseudomonas aeruginosa [4]): inactive
- inhibition zone (IZ) (Escherichia coli [5]): inactive
- Activity [6]: 65%
- zone of inhibition at 1000 µg/mL [7]: 28 mm

SMILES: O=C(N/N=C/c1ccccc1[N+](=O)[O-])C1=C(O)c2ccccc2S(=O)(=O)N1
- inhibition zone (IZ) (Shigella flexneri [1]): inactive
- inhibition zone (IZ) (Bacillus subtilis [2]): inactive
- zone of inhibition at 1000 µg/mL (Staphylococcus aureus [3]): 10 mm
- inhibition zone (IZ) (Pseudomonas aeruginosa [4]): inactive
- inhibition zone (IZ) (Escherichia coli [5]): inactive
- Activity [6]: 37.3%
- zone of inhibition at 1000 µg/mL [7]: 11 mm
